Laboratory results from ChEMBL document CHEMBL3734675, “Synthesis, antimycobacterial and antibacterial activity of fluoroquinolone derivatives containing an 3-alkoxyimino-4-(cyclopropylanimo)methylpyrrolidine moiety” (2015).
In brackets after ≈: the same amount, converted by molar mass.

Legend:
Format in all cases: functional
Enterococcus faecium [1] = test: Antibacterial activity against Enterococcus faecium 14-6 after 18 to 24 hrs by two-fold serial dilution method
Method in brief: (§1)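 Twofold serial dilution in agar media against Gram-positive and Gram-negative strains. Plates incubated at 35 °C for 18–24 h. MIC read as the lowest compound concentration giving complete inhibition of bacterial growth.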

Escherichia coli [2] = test: Antibacterial activity against Escherichia coli 14-2 after 18 to 24 hrs by two-fold serial dilution method; method in brief: as §1
Staphylococcus aureus [3] = test: Antibacterial activity against methicillin-resistant Staphylococcus aureus 14-4 after 18 to 24 hrs by two-fold serial dilution method
Method in brief: (§2)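 Agar media, standard twofold serial dilution. MIC is the lowest concentration giving complete inhibition of bacterial growth after incubation at 35 °C for 18–24 h. Ciprofloxacin and levofloxacin were run as comparators.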

Enterococcus faecalis [4] = test: Antibacterial activity against Enterococcus faecalis 14-2 after 18 to 24 hrs by two-fold serial dilution method; method in brief: as §1
[5] = system: Staphylococcus epidermidis; test: Antibacterial activity against methicillin-resistant Staphylococcus epidermidis 14-21 after 18 to 24 hrs by two-fold serial dilution method; method in brief: as §2
Pseudomonas aeruginosa [6] = test: Antibacterial activity against Pseudomonas aeruginosa 14-9 after 18 to 24 hrs by two-fold serial dilution method; method in brief: as §1
Staphylococcus aureus [7] = test: Antibacterial activity against methicillin-resistant Staphylococcus aureus 14-5 after 18 to 24 hrs by two-fold serial dilution method; method in brief: as §2
Pseudomonas aeruginosa [8] = test: Antibacterial activity against Pseudomonas aeruginosa 14-16 after 18 to 24 hrs by two-fold serial dilution method; method in brief: as §1
Klebsiella pneumoniae [9] = test: Antibacterial activity against extended-spectrum beta-lactamase producing Klebsiella pneumoniae 14-18 after 18 to 24 hrs by two-fold serial dilution method; method in brief: as §1
Klebsiella pneumoniae [10] = test: Antibacterial activity against Klebsiella pneumoniae 14-2 after 18 to 24 hrs by two-fold serial dilution method; method in brief: as §1
[11] = system: Mycobacterium tuberculosis; test: Antimycobacterial activity against Mycobacterium tuberculosis H37Rv ATCC 27294 incubated for 7 days by microplate Alamar Blue assay; details: H37Rv ATCC 27294, 168 h
Method in brief: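 Fluorescence read-out. MIC is the lowest concentration that reduces fluorescence by at least 90% relative to the mean of replicate bacterium-only controls. Isoniazid and rifampicin were included as reference drugs.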

Escherichia coli [12] = test: Antibacterial activity against extended-spectrum beta-lactamase producing Escherichia coli 14-2 after 18 to 24 hrs by two-fold serial dilution method; method in brief: as §1
[13] = system: Staphylococcus epidermidis; test: Antibacterial activity against methicillin-sensitive Staphylococcus epidermidis 14-2 after 18 to 24 hrs by two-fold serial dilution method; method in brief: as §1
Pseudomonas aeruginosa [14] = test: Antibacterial activity against Pseudomonas aeruginosa 14-15 after 18 to 24 hrs by two-fold serial dilution method; method in brief: as §1
Staphylococcus aureus [15] = test: Antibacterial activity against Staphylococcus aureus CMCC 26003 after 18 to 24 hrs by two-fold serial dilution method; method in brief: as §1
Pseudomonas aeruginosa [16] = test: Antibacterial activity against Pseudomonas aeruginosa 14-14 after 18 to 24 hrs by two-fold serial dilution method; method in brief: as §1
[17] = system: Staphylococcus epidermidis; test: Antibacterial activity against methicillin-resistant Staphylococcus epidermidis 14-39 after 18 to 24 hrs by two-fold serial dilution method; method in brief: as §2
Staphylococcus aureus [18] = test: Antibacterial activity against methicillin-sensitive Staphylococcus aureus 14-4 after 18 to 24 hrs by two-fold serial dilution method; method in brief: as §1
[19] = system: Staphylococcus epidermidis; test: Antibacterial activity against methicillin-resistant Staphylococcus epidermidis 14-37 after 18 to 24 hrs by two-fold serial dilution method; method in brief: as §2
Klebsiella pneumoniae [20] = test: Antibacterial activity against extended-spectrum beta-lactamase producing Klebsiella pneumoniae 14-17 after 18 to 24 hrs by two-fold serial dilution method; method in brief: as §1
Enterococcus faecium [21] = test: Antibacterial activity against Enterococcus faecium 14-2 after 18 to 24 hrs by two-fold serial dilution method; method in brief: as §1
[22] = system: Staphylococcus epidermidis; test: Antibacterial activity against methicillin-resistant Staphylococcus epidermidis 14-22 after 18 to 24 hrs by two-fold serial dilution method; method in brief: as §2
Enterococcus faecium [23] = test: Antibacterial activity against Enterococcus faecium 14-5 after 18 to 24 hrs by two-fold serial dilution method; method in brief: as §1
Escherichia coli [24] = test: Antibacterial activity against extended-spectrum beta-lactamase producing Escherichia coli 14-1 after 18 to 24 hrs by two-fold serial dilution method; method in brief: as §1
Escherichia coli [25] = test: Antibacterial activity against Escherichia coli 14-1 after 18 to 24 hrs by two-fold serial dilution method; method in brief: as §1
Klebsiella pneumoniae [26] = test: Antibacterial activity against Klebsiella pneumoniae 14-1 after 18 to 24 hrs by two-fold serial dilution method; method in brief: as §1
Klebsiella pneumoniae [27] = test: Antibacterial activity against Klebsiella pneumoniae 14-4 after 18 to 24 hrs by two-fold serial dilution method; method in brief: as §1
Klebsiella pneumoniae [28] = test: Antibacterial activity against extended-spectrum beta-lactamase producing Klebsiella pneumoniae 14-19 after 18 to 24 hrs by two-fold serial dilution method; method in brief: as §1
Streptococcus pneumoniae = test: Antibacterial activity against methicillin-resistant Streptococcus pneumoniae ATCC 19615 after 18 to 24 hrs by two-fold serial dilution method; method in brief: as §2
Klebsiella pneumoniae [29] = test: Antibacterial activity against Klebsiella pneumoniae 14-3 after 18 to 24 hrs by two-fold serial dilution method; method in brief: as §1
Enterococcus faecalis [30] = test: Antibacterial activity against Enterococcus faecalis 14-1 after 18 to 24 hrs by two-fold serial dilution method; method in brief: as §1
Staphylococcus aureus [31] = test: Antibacterial activity against methicillin-sensitive Staphylococcus aureus 14-1 after 18 to 24 hrs by two-fold serial dilution method; method in brief: as §1
Escherichia coli [32] = test: Antibacterial activity against Escherichia coli ATCC 25922 after 18 to 24 hrs by two-fold serial dilution method; method in brief: as §1
Staphylococcus aureus [33] = test: Antibacterial activity against methicillin-sensitive Staphylococcus aureus 14-3 after 18 to 24 hrs by two-fold serial dilution method; method in brief: as §1
Pseudomonas aeruginosa [34] = test: Antibacterial activity against Pseudomonas aeruginosa ATCC 27853 after 18 to 24 hrs by two-fold serial dilution method; method in brief: as §1

Row | SMILES | MIC (Enterococcus faecium [1]) [µg/mL] | MIC (Escherichia coli [2]) [µg/mL] | MIC (Staphylococcus aureus [3]) [µg/mL] | MIC (Enterococcus faecalis [4]) [µg/mL] | MIC [5] [µg/mL] | MIC (Pseudomonas aeruginosa [6]) [µg/mL] | MIC (Staphylococcus aureus [7]) [µg/mL] | MIC (Pseudomonas aeruginosa [8]) [µg/mL] | MIC (Klebsiella pneumoniae [9]) [µg/mL] | MIC (Klebsiella pneumoniae [10]) [µg/mL] | MIC90 [11] [µg/mL] | MIC (Escherichia coli [12]) [µg/mL] | MIC [13] [µg/mL] | MIC (Pseudomonas aeruginosa [14]) [µg/mL] | MIC (Staphylococcus aureus [15]) [µg/mL] | MIC (Pseudomonas aeruginosa [16]) [µg/mL] | MIC [17] [µg/mL] | MIC (Staphylococcus aureus [18]) [µg/mL] | MIC [19] [µg/mL] | MIC (Klebsiella pneumoniae [20]) [µg/mL] | further results
1 | CO/N=C1/CN(c2nc3c(cc2F)c(=O)c(C(=O)O)cn3[C@@H]2C[C@@H]2F)CC1(C)CNC1CC1 (stereo not given in full) | 2 (≈ 4.33 µM) | > 128 | 4 (≈ 8.67 µM) | 1 (≈ 2.17 µM) | 4 (≈ 8.67 µM) | 16 (≈ 34.7 µM) | 2 (≈ 4.33 µM) | 32 (≈ 69.3 µM) | 64 (≈ 139 µM) | 64 (≈ 139 µM) | 0.45 (≈ 0.975 µM) | > 128 | 16 (≈ 34.7 µM) | 64 (≈ 139 µM) | < 0.008 | 64 (≈ 139 µM) | 4 (≈ 8.67 µM) | 2 (≈ 4.33 µM) | 2 (≈ 4.33 µM) | 64 (≈ 139 µM) | MIC (Enterococcus faecium [21]): 4 µg/mL (≈ 8.67 µM); MIC [22]: 4 µg/mL (≈ 8.67 µM); MIC (Enterococcus faecium [23]): 4 µg/mL (≈ 8.67 µM); MIC (Escherichia coli [24]): 16 µg/mL (≈ 34.7 µM); MIC (Escherichia coli [25]): > 128 µg/mL; MIC (Klebsiella pneumoniae [26]): 32 µg/mL (≈ 69.3 µM); MIC (Klebsiella pneumoniae [27]): > 128 µg/mL; MIC (Klebsiella pneumoniae [28]): 32 µg/mL (≈ 69.3 µM); MIC (Streptococcus pneumoniae): 0.5 µg/mL (≈ 1.08 µM); MIC (Klebsiella pneumoniae [29]): 128 µg/mL (≈ 277 µM); MIC (Enterococcus faecalis [30]): 16 µg/mL (≈ 34.7 µM); MIC (Staphylococcus aureus [31]): 1 µg/mL (≈ 2.17 µM); MIC (Escherichia coli [32]): 1 µg/mL (≈ 2.17 µM); MIC (Staphylococcus aureus [33]): 1 µg/mL (≈ 2.17 µM); MIC (Pseudomonas aeruginosa [34]): 16 µg/mL (≈ 34.7 µM)
2 | CO/N=C1/CN(c2nc3c(cc2F)c(=O)c(C(=O)O)cn3-c2nc(N)c(F)cc2F)CC1CNC1CC1 (stereo not given) | 32 (≈ 61.8 µM) | > 128 | 64 (≈ 124 µM) | 4 (≈ 7.73 µM) | 64 (≈ 124 µM) | 32 (≈ 61.8 µM) | 16 (≈ 30.9 µM) | 64 (≈ 124 µM) | 64 (≈ 124 µM) | 32 (≈ 61.8 µM) | 24.3 (≈ 46.9 µM) | > 128 | 128 (≈ 247 µM) | 128 (≈ 247 µM) | 0.25 (≈ 0.483 µM) | 128 (≈ 247 µM) | 16 (≈ 30.9 µM) | 16 (≈ 30.9 µM) | 64 (≈ 124 µM) | 64 (≈ 124 µM) | MIC (Enterococcus faecium [21]): 32 µg/mL (≈ 61.8 µM); MIC [22]: 32 µg/mL (≈ 61.8 µM); MIC (Enterococcus faecium [23]): 16 µg/mL (≈ 30.9 µM); MIC (Escherichia coli [24]): 16 µg/mL (≈ 30.9 µM); MIC (Escherichia coli [25]): > 128 µg/mL; MIC (Klebsiella pneumoniae [26]): 32 µg/mL (≈ 61.8 µM); MIC (Klebsiella pneumoniae [27]): > 128 µg/mL; MIC (Klebsiella pneumoniae [28]): 64 µg/mL (≈ 124 µM); MIC (Streptococcus pneumoniae): 32 µg/mL (≈ 61.8 µM); MIC (Klebsiella pneumoniae [29]): > 128 µg/mL; MIC (Enterococcus faecalis [30]): 16 µg/mL (≈ 30.9 µM); MIC (Staphylococcus aureus [31]): 16 µg/mL (≈ 30.9 µM); MIC (Escherichia coli [32]): 4 µg/mL (≈ 7.73 µM); MIC (Staphylococcus aureus [33]): 16 µg/mL (≈ 30.9 µM); MIC (Pseudomonas aeruginosa [34]): 16 µg/mL (≈ 30.9 µM)
